Experimental data as given in ChEMBL document CHEMBL1145016, “Synthesis and antitumor activity of conjugates of muramyldipeptide or normuramyldipeptide with hydroxyacridine/acridone derivatives” (J Med Chem, 2003).
The source made the active and inactive calls.

Experiments:
[1] = system: MCF7; test: Tested for cytotoxicity of compound against MCF-7 (breast) cell line; Compound was active.; type: functional, cell-based; details: Homo sapiens
[2] = system: SF-268; test: Tested for cytotoxicity of compound against SF-268 (CNS) cell line; Compound was active.; type: functional, cell-based; details: Homo sapiens
[3] = Tested for cytotoxicity (lethal concentration) of compound, activity expressed as MID log LC50; type: functional
Procedure, shortened: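 MID is the calculated mean of LC50 concentrations (M) across the cell line panel, where LC50 is the half-lethal concentration. It is reported as a log value.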

[4] = system: NCI-H460; test: Tested for cytotoxicity of compound against NCI-H460 (lung)cell line; Compound was active.; type: functional, cell-based; details: Homo sapiens
[5] = system: Mus musculus; test: Evaluated in vivo for percent of tumor weight in treated/control of mice at 8.40 mg/kg for 8 days by intraperitoneal treatment on UACC-62 melanoma cell line; details: dose 8.4 mg/kg
[6] = Evaluated in vivo for intraperitoneal score in hallow fiber assay; type: functional
Procedure, shortened: (§1)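 NCI hollow fiber preliminary in vivo assay; scores recorded separately for intraperitoneal (ip) and subcutaneous (sc) fiber implantation sites, with an activity criterion applied (Y/N). Procedure detailed in prior work.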

[7] = system: Mus musculus; test: Evaluated in vivo for percent growth delay in mice at 5.60 mg/kg for 7 days by intraperitoneal treatment on AS283 lymphoma cell line; type: functional; details: dose 5.6 mg/kg
[8] = system: Mus musculus; test: Evaluated in vivo for percent of tumor weight in treated/control of mice at 5.60 mg/kg by intraperitoneal treatment; details: dose 5.6 mg/kg
[9] = system: Mus musculus; test: Evaluated in vivo for percent growth delay in mice at 3.35 mg/kg for 10 days by intraperitoneal treatment on NCI-H522 non-small cell lung cell line
[10] = system: Mus musculus; test: Evaluated in vivo for toxic deaths of mice at 5.60 mg/kg for 12 days by intraperitoneal treatment on COLO 205 colon cell line; type: toxicity, organism-based; parameters: dose 5.6 mg/kg, route intraperitoneal; details: ip, 5.6 mg/kg, 288 h
Procedure, shortened: (§2)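 Nude mice carrying subcutaneous human tumor xenografts, tested at NCI Bethesda; compound given on the stated schedule, intraperitoneally (IP) or intravenously (IV). Three dose levels were tested, and the table reports only the optimal one. Toxic deaths are scored per treatment group alongside tumor weight end points.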

[11] = system: Mus musculus; test: Evaluated in vivo for toxic deaths of mice at 5.60 mg/kg for 24 (38) days by intraperitoneal treatment on MDA-MB-435 breast […] cell line; type: toxicity, organism-based; parameters: dose 5.6 mg/kg, route intraperitoneal; details: ip, 5.6 mg/kg; procedure, shortened: as §2
[12] = system: Mus musculus; test: Evaluated in vivo for percent growth delay in mice at 5.60 mg/kg for 15 days by intraperitoneal treatment on UACC-257 melanoma cell line; details: dose 5.6 mg/kg
[13] = system: Mus musculus; test: Evaluated in vivo for percent growth delay in mice at 5.60 mg/kg for 8 days by intraperitoneal treatment on COLO 205 colon cell line; details: dose 5.6 mg/kg
[14] = system: Mus musculus; test: Evaluated in vivo for percent growth delay in mice at 5.60 mg/kg for 11 days by intraperitoneal treatment on A498 renal cell line; details: dose 5.6 mg/kg
[15] = system: Mus musculus; test: Evaluated in vivo for percent treated/control of mice at 3.35 mg/kg for 10 days by intraperitoneal treatment on NCI-H522 non-small cell lung cell line
[16] = system: Mus musculus; test: Evaluated in vivo for toxic deaths of mice at 3.35 mg/kg for 7 days by intraperitoneal treatment on SK-MEL-28 melanoma cell line; details: ip, 168 h
[17] = Evaluated in vivo for subcutaneous score in hallow fiber assay; type: functional; procedure, shortened: as §1
[18] = system: Mus musculus; test: Evaluated in vivo for toxic deaths of mice at 8.40 mg/kg for 8 days by intraperitoneal treatment on UACC-62 melanoma cell line; details: ip, 8.4 mg/kg, 192 h
[19] = system: Mus musculus; test: Evaluated in vivo for toxic deaths of mice at 5.60 mg/kg for 5 days by intraperitoneal treatment on HCT-15 colon cell line; type: toxicity, organism-based; parameters: dose 5.6 mg/kg, route intraperitoneal; details: ip, 5.6 mg/kg, 120 h; procedure, shortened: as §2
[20] = system: Mus musculus; test: Evaluated in vivo for percent of tumor weight in treated/control of mice at 5.60 mg/kg for 8 days by intraperitoneal treatment on COLO 205 colon cell line; details: dose 5.6 mg/kg
[21] = system: Mus musculus; test: Evaluated in vivo for percent of tumor weight in treated/control of mice 5.60 at mg/kg for 11 days by intraperitoneal treatment on A498 renal cell line
[22] = Evaluated in vivo for intraperitoneal + subcutaneous score in hallow fiber assay; type: functional; procedure, shortened: as §1
[23] = system: Mus musculus; test: Evaluated in vivo for percent growth delay in mice at 8.40 mg/kg for 8 days by intraperitoneal treatment on UACC-62 melanoma cell line; details: dose 8.4 mg/kg
[24] = system: Mus musculus; test: Evaluated in vivo for percent of tumor weight in treated/control of mice at 3.35 mg/kg for 7 days by intraperitoneal treatment on SK-MEL-28 melanoma cell line
[25] = system: Mus musculus; test: Evaluated in vivo for percent growth delay in mice at 3.35 mg/kg for 7 days by intraperitoneal treatment on SK-MEL-28 melanoma cell line
[26] = system: Mus musculus; test: Evaluated in vivo for toxic deaths of mice at 3.35 mg/kg for 10 days by intraperitoneal treatment on NCI-H522 non-small cell lung cell line; details: ip, 240 h
[27] = system: NCI-H460; test: Tested for cytotoxicity of compound against NCI-H460 (lung)cell line; IA means inactive.; type: functional, cell-based; details: Homo sapiens
[28] = system: SF-268; test: Tested for cytotoxicity of compound against SF-268 (CNS) cell line; IA means inactive.; type: functional, cell-based; details: Homo sapiens
[29] = system: MCF7; test: Tested for cytotoxicity of compound against MCF-7 (breast) cell line; IA means inactive.; type: functional, cell-based; details: Homo sapiens
[30] = system: Mus musculus; test: Evaluated in vivo for percent of tumor weight in treated/control of mice at 1.34 mg/kg for 7 days by intraperitoneal treatment on NCI-H460 non-small cell lung cell line; type: functional
[31] = system: Mus musculus; test: Evaluated in vivo for toxic deaths of mice at 0.90 mg/kg for 7 days by intraperitoneal treatment on RXF-393 renal cell line; type: toxicity, organism-based; parameters: dose 0.9 mg/kg, route intraperitoneal; details: ip, 0.9 mg/kg, 168 h; procedure, shortened: as §2
[32] = system: Mus musculus; test: Evaluated in vivo for toxic deaths of mice at 1.50 mg/kg for 10 days by intraperitoneal treatment on UACC-62 melanoma cell line; type: toxicity, organism-based; parameters: dose 1.5 mg/kg, route intraperitoneal; details: ip, 1.5 mg/kg, 240 h; procedure, shortened: as §2
[33] = system: Mus musculus; test: Evaluated in vivo for percent growth delay in mice at 0.90 mg/kg for 7 days by intraperitoneal treatment on RXF-393 renal cell line; type: functional; details: dose 0.9 mg/kg
[34] = system: Mus musculus; test: Evaluated in vivo for toxic deaths of mice at 1.34 mg/kg for 7 days by intraperitoneal treatment on NCI-H460 non-small cell lung cell line; type: toxicity, organism-based; parameters: dose 1.34 mg/kg, route intraperitoneal; details: ip, 168 h; procedure, shortened: as §2
[35] = system: Mus musculus; test: Evaluated in vivo for percent growth delay in mice at 1.80 mg/kg for 24 (38) days by intravenous treatment on MDA-MB-435 breast cell line; type: functional; details: dose 1.8 mg/kg
[36] = system: Mus musculus; test: Evaluated in vivo for percent growth delay in mice at 0.90 mg/kg for 5 days by intraperitoneal treatment on HCT-15 colon cell line; type: functional; details: dose 0.9 mg/kg
[37] = system: Mus musculus; test: Evaluated in vivo for toxic deaths of mice at 0.67 mg/kg for 12 days by intraperitoneal treatment on COLO 205 colon cell line; type: toxicity, organism-based; parameters: dose 0.67 mg/kg, route intraperitoneal; details: ip, 288 h; procedure, shortened: as §2
[38] = system: Mus musculus; test: Evaluated in vivo for percent growth delay in mice at 1.50 mg/kg for 10 days by intraperitoneal treatment on UACC-62 melanoma cell line; type: functional; details: dose 1.5 mg/kg
[39] = system: Mus musculus; test: Evaluated in vivo for percent growth delay in mice at 1.34 mg/kg for 7 days by intraperitoneal treatment on NCI-H460 non-small cell lung cell line; type: functional
[40] = system: Mus musculus; test: Evaluated in vivo for toxic deaths of mice at 1.80 mg/kg for 24 (38) days by intravenous treatment on MDA-MB-435 breast […] cell line; type: toxicity, organism-based; parameters: dose 1.8 mg/kg, route intravenous; details: 1.8 mg/kg; procedure, shortened: as §2
[41] = system: Mus musculus; test: Evaluated in vivo for percent of tumor weight in treated/control of mice at 0.67 mg/kg for 12 days by intraperitoneal treatment on COLO 205 colon cell line; type: functional
[42] = system: Mus musculus; test: Evaluated in vivo for percent of tumor weight in treated/control of mice at 0.90 mg/kg for 7 days by intraperitoneal treatment on RXF-393 renal cell line; type: functional; details: dose 0.9 mg/kg
[43] = system: Mus musculus; test: Evaluated in vivo for percent growth delay in mice at 1.00 mg/kg for 7 days by intraperitoneal treatment on AS283 lymphoma cell line; type: functional
[44] = system: Mus musculus; test: Evaluated in vivo for percent growth delay in mice at 0.67 mg/kg for 12 days by intraperitoneal treatment on COLO 205 colon cell line; type: functional
[45] = system: Mus musculus; test: Evaluated in vivo for percent of tumor weight in treated/control of mice at 0.90 mg/kg for 5 days by intraperitoneal treatment on HCT-15 colon cell line; type: functional; details: dose 0.9 mg/kg
[46] = system: Mus musculus; test: Evaluated in vivo for toxic deaths of mice at 0.90 mg/kg for 5 days by intraperitoneal treatment on HCT-15 colon cell line; type: toxicity, organism-based; parameters: dose 0.9 mg/kg, route intraperitoneal; details: ip, 0.9 mg/kg, 120 h; procedure, shortened: as §2
[47] = system: Mus musculus; test: Evaluated in vivo for percent of tumor weight in treated/control of mice at 1.00 mg/kg for 7 days by intraperitoneal treatment on AS283 lymphoma cell line; type: functional
[48] = system: Mus musculus; test: Evaluated in vivo for percent of tumor weight in treated/control of mice at 1.50 mg/kg for 10 days by intraperitoneal treatment on UACC-62 melanoma cell line; type: functional; details: dose 1.5 mg/kg
[49] = system: Mus musculus; test: Evaluated in vivo for percent of tumor weight in treated/control of mice at 1.80 mg/kg for 24 (38) days by intravenous treatment on MDA-MB-435 breast cell line; type: functional; details: dose 1.8 mg/kg
[50] = system: Mus musculus; test: Evaluated in vivo for toxic deaths of mice at 1.00 mg/kg for 7 days by intraperitoneal treatment on AS283 lymphoma cell line; type: toxicity, organism-based; parameters: dose 1 mg/kg, route intraperitoneal; details: ip, 168 h; procedure, shortened: as §2

CC(=O)N[C@@H]1[C@H](OCc2ccccc2)OC(CO)C(O)[C@H]1OCC(=O)N[C@H](C)C(=O)N[C@H](CCC(=O)OCCCNC(=O)c1cccc2c(=O)c3ccccc3[nH]c12)C(N)=O (some centres undefined)
Cytotoxicity [1]: Active | Cytotoxicity [2]: Active | MID log LC50 [3]: 4.04 M | Cytotoxicity [4]: Active

CC(=O)N[C@@H]1[C@H](OCc2ccccc2)OC(CO)C(O)[C@H]1OC(C)C(=O)N[C@H](C)C(=O)N[C@H](CCC(=O)OCCCNc1c2ccccc2nc2cccc([N+](=O)[O-])c12)C(N)=O (some centres undefined)
Tumor weight [5]: 1% | Score [6]: 2 | Growth delay (T-C/C) [7]: 16% | Tumor weight [8]: 60% | Growth delay (T-C/C) [9]: 1% | Toxic deaths [10]: 1 | Toxic deaths [11]: 1 | Growth delay (T-C/C) [12]: 1% | Growth delay (T-C/C) [13]: -7% | Growth delay (T-C/C) [14]: 3% | Tumor weight [15]: 89% | Toxic deaths [16]: 0 | Score [17]: 2 | Toxic deaths [18]: 0 | MID log LC50 [3]: 5.78 M | Toxic deaths [19]: 2 | Tumor weight [20]: 65% | Tumor weight [21]: 68% | Score [22]: 4 | Growth delay (T-C/C) [23]: 107% | Tumor weight [24]: 105% | Growth delay (T-C/C) [25]: -3% | Toxic deaths [26]: 1

CC(=O)N[C@@H]1[C@H](OCc2ccccc2)OC(CO)C(O)[C@H]1OC(C)C(=O)N[C@@H](C(=O)N[C@H](CCC(=O)OCCCNC(=O)c1cccc2cc3ccccc3nc12)C(N)=O)C(C)C (some centres undefined)
IA [27]: inactive | IA [28]: inactive | IA [29]: inactive

O=[N+]([O-])c1cccc2nc3ccccc3c(NCCO)c12
MID log LC50 [3]: 5.9 M

CC(=O)N[C@@H]1[C@H](OCc2ccccc2)OC(CO)C(O)[C@H]1OCC(=O)N[C@H](C)C(=O)N[C@H](CCC(=O)OCCNC(=O)c1cccc2c(=O)c3ccccc3[nH]c12)C(N)=O (some centres undefined)
IA [27]: inactive | IA [28]: inactive | IA [29]: inactive

CC(=O)N[C@@H]1[C@H](OCc2ccccc2)OC(CO)C(O)[C@H]1OC(C)C(=O)N[C@H](C)C(=O)N[C@H](CCC(=O)OCCNc1c2ccccc2nc2cccc([N+](=O)[O-])c12)C(N)=O (some centres undefined)
Tumor weight [30]: 54% | Score [6]: 12 | Toxic deaths [31]: 0 | Toxic deaths [32]: 0 | Growth delay (T-C/C) [33]: 32% | Toxic deaths [34]: 1 | Growth delay (T-C/C) [35]: 17% | Growth delay (T-C/C) [36]: 5% | Toxic deaths [37]: 0 | Growth delay (T-C/C) [38]: 2% | Growth delay (T-C/C) [39]: 21% | Toxic deaths [40]: 2 | Tumor weight [41]: 75% | Tumor weight [42]: 81% | Score [17]: 8 | Growth delay (T-C/C) [43]: 9% | MID log LC50 [3]: 6.85 M | Score [22]: 20 | Growth delay (T-C/C) [44]: 11% | Tumor weight [45]: 79% | Toxic deaths [46]: 2 | Tumor weight [47]: 63% | Tumor weight [48]: 89% | Tumor weight [49]: 60% | Toxic deaths [50]: 0
